Assay outcomes deposited in PubChem by several laboratories.
697 NFkB inh – lowers PMA/ionomycin-induced NF-kB signal in 697 B cells. 697 B-cell NF-kB luciferase reporter, 16 h. inhibition, % at 4 µM. 0.33% of 330,000 active. AID 435022; in the data active = inhibition above about 35%
GalR3 antagonist – human GalR3 antagonism; O60755; AID 651719; 0.44% of 360,000 active; HEK293 GalR3-CNG cAMP membrane potential fluorescence; galR3 body fused to GalR1 C-terminus; inhibition, % at 3 µM;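 active = inhibition above the screen-wide average plus 3 SD, cut at about 13% in these data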;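 also: forskolin and galanin both at EC90 stimulate the cells; cAMP rise reported by CNG channel membrane potential dye signal; 0% = forskolin plus galanin with DMSO and 100% = forskolin alone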
Target sequence (O60755 1-299 limits assumed): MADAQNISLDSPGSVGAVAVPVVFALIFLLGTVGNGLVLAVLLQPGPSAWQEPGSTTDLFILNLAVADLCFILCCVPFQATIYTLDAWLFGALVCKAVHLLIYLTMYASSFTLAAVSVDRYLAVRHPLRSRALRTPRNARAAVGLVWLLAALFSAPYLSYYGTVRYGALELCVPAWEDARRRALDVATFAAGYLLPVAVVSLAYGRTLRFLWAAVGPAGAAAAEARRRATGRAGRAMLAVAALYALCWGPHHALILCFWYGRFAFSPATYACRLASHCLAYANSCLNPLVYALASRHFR
NR2E3 ag-1 – agonists of human NR2E3 nuclear receptor; Q9Y5X4; CHO-S Gal4-NCOR/VP16-NR2E3 two-hybrid, luciferase; inhibition of corepressor binding, % at 3.98 µM; 0.35% of 360,000 active;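 active = inhibition above the mean of all tested compounds plus 3 SD, cut at about 70% in these data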;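 also: 0% = DMSO with NR2E3 transfected cells and 100% = cells lacking NR2E3 construct; higher means lower luciferase signal from less NR2E3 corepressor binding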
NR2E3 ag-2 – activates human photoreceptor nuclear receptor NR2E3; Q9Y5X4; GST-NR2E3/biotin-RetCOR TR-FRET, 1536-well; inhibition of corepressor binding, % at 4.78 µM; 0.12% of 320,000 active;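 active = percent inhibition above the cutoff of mean plus 3 SD of all tested compounds, set per screening campaign, cut at about 20% in these data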;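 also: 0% = DMSO wells and 100% = biotin wells as full block of FRET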
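Material: NR2E3–RetCOR corepressor complex | Quantity: 1.35 nM GST-tagged NR2E3 final | Schedule: 5 h at 4 °C | Replication: Singlicate compound wells | Reagent: RetCOR corepressor, biotinylated, 7 nM | Controls: Biotin wells as high control, 0.6% DMSO wells as low control | Signal: TR-FRET, Eu(K)-anti-GST donor, streptavidin-D2 acceptor, ex 340, em 617/671 nm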
Gli-Sufu antag – blocks Gli-Sufu signaling in a luciferase reporter; inhibition, % at 5 µM; 0.74% of 340,000 active; Sufu-KO-LIGHT fibroblasts, Gli luciferase reporter luminescence;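 active = inhibition above about 55%, limit read from the data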;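 also: 0% = DMSO-treated cells and 100% = wells with medium but no cells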
Jurkat NFkB inh – inhibitors of the PMA/ionomycin-induced NF-kB reporter in Jurkat cells; 0.53% of 330,000 active; PMA/ionomycin-induced NF-kB luciferase reporter, luminescence; inhibition, % at 4 µM; in the data active = inhibition above about 50%
697 NFkB conf – inhibitors of the PMA/ionomycin-induced NF-kB reporter in 697 B cells, retest; shares compounds with 697 NFkB inh; 697 B-cell NF-kB luciferase, 16 h; inhibition, % at 4 µM; 35% of 2,000 active; AID 449746; in the data active = inhibition mostly above about 28%, no sharp cut-off; inactive = mostly below about 22%
* hit, by the source's call; i = inactive; nt = no result given. Hits are enriched below; roughly 1.8% of the tested compounds scored in any of these assays.

SMILES	697 NFkB inh	GalR3 antagonist	NR2E3 ag-1	NR2E3 ag-2	Gli-Sufu antag	Jurkat NFkB inh	697 NFkB conf
CCOC(=O)CNC(=S)N(Cc1ccco1)Cc1ccccc1Cl	-13	-10	-36	-2	1	5	nt
CC(C)CCNC(=O)CCCOc1cc(=O)n(C)c2ccccc12	52*	-4	-18	-2	33	-9	55*
C[C@H](O)[C@@H]1C(=O)N2CCc3c([nH]c4c(-c5ccccc5)cccc34)[C@@H]2C[C@@H]1N(C)C(=S)Nc1ccc(C#N)cc1	nt	-9	nt	nt	nt	nt	nt
COc1cc(NC(=S)NC(=O)c2ccc(C(C)(C)C)cc2)ccc1NC(=O)c1cccs1	i	0	2	-3	-5	-42	-13
CCCCc1c(-c2ccccc2OC)ncn1Cc1ccc(Cl)cc1Cl	nt	-8	nt	nt	nt	nt	nt
CCOCC(=O)NC1CCc2cc(OC)c(OC)c(OC)c2-c2ccc(SC)c(=O)cc21 (configuration not stated)	nt	-2	25	nt	48	nt	nt
COc1cc(C2C(C#N)=C(N)Oc3n[nH]c(-c4ccncc4)c32)cc(OC)c1OC (configuration not stated)	-73	-1	-14	1	-4	-27	nt
COc1ccc(C2CC(=O)C(c3cccc(C)c3)=CN2Cc2ccccc2)cc1 (configuration not stated)	nt	-5	nt	nt	nt	nt	nt
Cc1ccc(/C=C2\SC(=S)N(CCC(=O)NNC(=O)c3ccncc3)C2=O)cc1	44*	-5	0	-1	-4	-5	31*
COc1ccc(/C=C2/SC(=S)N(CCCC(=O)Nc3ccc(O)cc3)C2=O)cc1	71*	1	42	2	57*	-16	79*
COCC(C)n1c(SCC(=O)NC(=O)NC2CCCC2)nc2ccccc2c1=O (configuration not stated)	23	-6	-6	1	6	7	nt
COc1cc(-c2cc(-c3nnco3)c3ccccc3n2)cc(OC)c1OC	41*	-1	-10	0	26	0	9
COc1ccccc1C(CNC(=O)C1CC(=O)N(Cc2ccc(C)cc2)C1)N1CCCC1 (configuration not stated)	-6	1	-11	-3	13	11	nt
COc1ccc(OCC2CN(C3CCCC3)S(=O)(=O)CCO2)cc1 (configuration not stated)	nt	-7	nt	nt	nt	nt	nt
CNc1ncc(C(=O)c2ccc(Cl)cc2)s1	-104	-6	-52	0	-80	-92	nt
NC(=O)c1cc([N+](=O)[O-])ccc1NCc1ccc(O)cc1	37*	3	37	1	27	19	10
CC(=O)N=c1sccn1CC(=O)c1ccc([N+](=O)[O-])cc1	36*	-2	-24	5	3	9	19
C[C@H]1COc2cc(NCCO)ccc2S(=O)(=O)N1	nt	-3	nt	nt	nt	nt	nt
CC(=O)Nc1cccc(NC(=O)c2cc(-c3cccnc3)nc3ccc(Br)cc23)c1	41*	-4	-3	19	2	10	16
O=C(O)c1ccc(N=Nc2c(O)[nH]c3cc(Cl)ccc23)cc1	-332	3	-126	4	-115	-91	-314
CCC(=O)Nc1ccc(C(=O)NNC(=O)c2cccc(C)c2)cc1	-2	-8	9	0	-7	-12	nt
CCOC(=O)c1c(C)[nH]c(C(=O)OCC(=O)Nc2ccc(Cl)cn2)c1C	8	-1	23	0	1	17	nt
CCN(CC(N)=O)S(=O)(=O)c1ccc(F)cc1	42*	1	-4	0	-5	-1	-7
NNC(=O)c1cccc(COc2ccc(Br)cc2)c1	3	7	-253	5	-153	-47	nt
CCOC(=O)CNC(=O)CSc1nnc(NC(=O)c2ccc(C)cc2)s1	43*	-2	-8	-2	14	35	33*
SMILES	697 NFkB inh	GalR3 antagonist	NR2E3 ag-1	NR2E3 ag-2	Gli-Sufu antag	Jurkat NFkB inh	697 NFkB conf
C=CCc1ccc(OC)c(OC)c1	21	-2	10	-1	2	-15	nt
CC(C)(C)S(=O)N1C[C@H]2CC(=O)C(CCO)=C2[C@@H]1CCO (some centres not stated)	nt	2	nt	nt	nt	nt	nt
CCOC(=O)N1CCN(C(=O)C[C@H]2C[C@@]3(C(=O)OC)C(=C[C@H](C(C)C)O[C@@H]3C3CC3)N(Cc3ccccc3)C2=O)CC1	nt	-6	nt	nt	nt	nt	nt
CCC(c1nnc(SCC(=O)NC2CCCCC2)n1Cc1ccccc1)N(C)C (configuration not stated)	39*	-5	-31	0	-1	4	2
CCn1c(SCC(=O)NNC(=O)c2ccccc2)nnc1-c1ccncc1	42*	-7	13	0	2	6	-2
Cc1noc(C)c1CSc1nc2ccccc2[nH]1	-1	2	-12	3	14	-4	nt
CCN(CC)C(=O)c1ccc(S(=O)(=O)Cc2ccc(C)cc2)c([N+](=O)[O-])c1	40*	-9	-47	-3	2	7	39*
CC(C)N1C(=O)S/C(=C/c2ccc3c(c2)n(C)c(=O)n3C)C1=O	47*	-3	-20	0	11	-8	40*
Cc1cc(C)c2nc(NC(=O)[C@@H](NC(=O)c3cccc(S(=O)(=O)N4CCOCC4)c3)C(C)C)sc2c1	54*	6	-15	-1	1	10	54*
Cc1cc(OCC(=O)Nc2ccc(CCO)cc2)c2c(C)c(C)c(=O)oc2c1	36*	-8	-23	-3	1	0	40*
COC(=O)c1cc2c(c3c4cc(OC)ccc4n(S(=O)(=O)c4ccc(OC)cc4)c13)C(=O)N(Cc1ccccc1)C2	nt	-6	nt	nt	nt	nt	nt
N#Cc1sc(=O)[nH]c1Cl	42*	-2	-7	4	3	17	13
CCOC(=O)C1CSCCS(=O)(=O)N1Cc1cc(F)ccc1Br (configuration not stated)	nt	-5	nt	nt	nt	nt	nt
CCOC(=O)N[C@H](C(=O)N1CCC[C@H]1C(=O)NC1CCCC1)c1ccccc1	nt	-8	nt	nt	nt	nt	nt
CN=c1scc(C)n1/N=C/c1ccc2c(c1)OCO2	-273	-7	-168	-2	-83	-131	-262
COc1cc(-c2[nH]nc3c2C(c2ccco2)C(C#N)=C(N)O3)cc(OC)c1OC (configuration not stated)	57*	7	-8	-1	4	17	37*
Nc1[nH]nc2nc3ccccc3cc12	17	8	-1	-7	-6	-5	nt
COc1ccc(-c2noc(CCC(=O)N3CCN(c4ccc(Cl)cc4)CC3)n2)cc1	-6	-6	-14	nt	-1	nt	nt
CCCCOCC1CN(CCCC)S(=O)(=O)c2c(Oc3ccc(C(C)C)cc3)cccc2O1 (configuration not stated)	nt	-1	nt	nt	nt	nt	nt
O=C(NC(Cc1c[nH]c2ccccc12)C(=O)Nc1ccc(OC(F)(F)F)cc1)c1cccs1 (configuration not stated)	i	-8	-3	-2	8	-65	8
O[C@@H](Cc1ccccc1)[C@@H](/C=C/c1ccccc1)N(Cc1ccccc1)Cc1ccccc1	nt	-6	nt	nt	nt	nt	nt
